SR-BI uptake up: enhances SR-BI lipid uptake from DiI-HDL. CHO ldlA[mSR-BI] cells, DiI-HDL uptake fluorescence, 3 h; 100 = double the neutral-control signal. activation, % at 12.5 µM. actives 0.096% (n = 320,000). AID 504775;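 active = mean replicate activation of at least 60% and every replicate at or above 60%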
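material = CHO ldlA[mSR-BI] cells | medium = Ham's F12 with 0.5% BSA, HEPES 25 mM, pH 7.4 | reagent = fluorescent DiI-HDL, 10 µg/mL final | compound dosing = single-point compound dose | incubation = 3 h, 37 °C | measured by = bottom-read fluorescence, 550/595 nm | measure = HDL uptake via cellular fluorescence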
SR-BI HDL uptake: inhibitors of mouse SR-BI mediated HDL lipid uptake; ldlA[mSR-BI] CHO cells, DiI-HDL uptake fluorescence, 3 h; inhibition, % at 12.5 µM; Q61009; actives 0.96% (n = 320,000);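 active = mean replicate inhibition of at least 70% and a set share of replicates each scoring 70 or more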
Target sequence (Q61009 whole entry, looked up): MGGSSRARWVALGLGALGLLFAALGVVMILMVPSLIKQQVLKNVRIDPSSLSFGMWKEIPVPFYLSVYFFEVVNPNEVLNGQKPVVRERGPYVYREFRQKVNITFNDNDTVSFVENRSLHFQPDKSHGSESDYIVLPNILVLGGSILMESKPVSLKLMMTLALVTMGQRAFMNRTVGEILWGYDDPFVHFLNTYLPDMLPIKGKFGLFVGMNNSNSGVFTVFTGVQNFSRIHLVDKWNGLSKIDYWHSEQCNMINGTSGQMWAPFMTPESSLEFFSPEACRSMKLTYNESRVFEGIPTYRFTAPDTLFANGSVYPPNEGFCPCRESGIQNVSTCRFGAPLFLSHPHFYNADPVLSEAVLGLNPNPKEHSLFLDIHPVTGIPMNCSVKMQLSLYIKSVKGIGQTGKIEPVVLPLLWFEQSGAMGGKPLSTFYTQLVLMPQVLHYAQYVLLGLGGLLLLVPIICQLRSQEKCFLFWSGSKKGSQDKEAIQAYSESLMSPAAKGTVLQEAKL
AHR act: activators of human aryl hydrocarbon receptor | AHR-responsive luciferase reporter cells, luminescence | activation, % at 5 µM | actives 2.5% (n = 320,000); in the data active = activation above about 47%
CR mimetic SO: lowers age-related superoxide in aged yeast cells; actives 0.18% (n = 330,000); superoxide response (% of plate mean), % at 10 µM; S. cerevisiae aged cells, superoxide DHE fluorescence; active compounds read low;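 active = superoxide response under a set limit, about three screen SD below normal, cut at about 65% in these data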;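 also: yeast aged for seven days with compound at 30 °C before DHE staining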
SMARCA2 activ: increases SMARCA2 function in MMTV reporter cells | MG213 cells, MMTV-luciferase reporter, dexamethasone, overnight | activation, % at 9.1 µM | AID 652017 | actives 1% (n = 370,000); in the data active = activation above about 7.8%
Lipid droplet: hepatic lipid droplet formation modulation; inhibition, % at 6.5 µM; actives 0.4% (n = 240,000); AID 1656; AML12 mouse hepatocytes, oleate lipid droplets, BODIPY imaging;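 active = lipid droplet intensity inhibited by at least 50%, with more than 500 cells counted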
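Material – mouse AML12 hepatocyte cell line, fixed after treatment · Compound dosing – one dose, 6.5 µM compound · Times – compound with oleate, overnight · Measured by – Image-based BODIPY and DAPI two-channel analysis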
SMARCA2 conf: confirmation of SMARCA2 (BRM) function activators | shares compounds with SMARCA2 activ | MG213 cells, MMTV-luciferase with dexamethasone, luminescence, overnight; MG213 cells expressing E1A, Rb sequestered; DMSO wells 0%, reference activator 100% | activation, % at 9.1 µM | actives 30% (n = 3,500) | AID 652260;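 active = activation above its plate's cutoff, the mean activation of tested wells plus 3 SD, cut at about 7.9% in these data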
VP16 Luc act: GAL4-VP16 reporter activation counter-screen; activation, % at 9.1 µM; HEK293 GAL4-VP16 pG5luc reporter, luciferase luminescence; scaled: DMSO wells 0%, SAHA wells 100%; actives 41% (n = 3,500); shares compounds with SMARCA2 activ;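 active = activation above the solvent-only control well mean plus 3 SD, averaged across control plates, cut at about 5.2% in these data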
Numbers stand for hits; n = inactive; x = not tested or not shown. Only some compounds are listed: those with a hit (about 4.3% of all), similar ones and a draw of the others.

SMILES | SR-BI uptake up | SR-BI HDL uptake | AHR act | CR mimetic SO | SMARCA2 activ | Lipid droplet | SMARCA2 conf | VP16 Luc act
O=[N+]([O-])c1ccc(COc2cccc(CO)c2)cc1 | x | x | x | x | n | x | x | x
COC(=O)c1cc2c(c3c4cc(C)ccc4n(S(=O)(=O)c4ccc(C)cc4)c13)C(=O)N(Cc1ccccc1OC)C2 | x | x | x | x | n | x | x | x
O=C(Cc1c[nH]c2ccccc12)Nc1ccc(Nc2cccnc2)c(-c2ccc(Cl)c(Cl)c2)c1 | x | x | x | x | n | x | x | x
CCN(CC)C(=O)Oc1ccc2c(=O)c(-c3ccccc3)coc2c1 | n | n | n | n | 12.7 | x | n | 11.4
C[C@@H]1[C@@H](O)C[C@]2(C[C@@H](O)c3ccccc3O2)O[C@H]1c1ccccc1 | x | x | x | x | n | x | x | x
CC(C1=CCCCC1)c1cnn(C)c1 (stereo unspecified) | x | x | x | x | 9.4 | x | n | n
CCOC(=O)c1sc(NC(=O)c2cncc(Br)c2)nc1C | x | x | x | x | 10 | n | n | 9.3
Cc1ccc(Nc2nc3ccccc3s2)c(C)c1 | n | n | n | n | n | n | x | x
CN(C)c1ccc(NC(=O)CSc2nc(N)c(C(=O)Nc3ccc(N(C)C)cc3)s2)cc1 | n | n | n | n | n | x | x | x
COc1ccc2c(c1)CN1C(=O)N(Cc3ccc(F)cc3)S(=O)(=O)CC21 (stereo unspecified) | x | x | x | x | n | x | x | x
CCOc1cc(NC(=S)NCC2CCCO2)c(OCC)cc1NC(=O)c1ccc(OC)cc1 (stereo unspecified) | n | n | n | n | n | n | x | x
COc1cc(/C=N/N(C)c2ccccc2)ccc1O | n | n | n | n | 9.3 | n | n | 9.9
C/C(CC(=O)Nc1cc(C)cc(C)c1)=N\NC(=O)c1ccccn1 | n | n | n | n | 9.8 | n | n | n
O=C(Nc1ccc2oc(=O)ccc2c1)c1ccco1 | n | n | n | n | 8.3 | x | n | n
Nc1ccc(Sc2cnn(-c3ccccc3)c(=O)c2Cl)cc1 | n | n | n | n | n | x | x | x
CC(=O)Oc1oc(-c2ccccc2)nc1/C=N/c1ccccn1 | n | n | n | n | 8.1 | x | n | 8.1
Cc1cc(NC(=O)c2cc(-c3ccccn3)nc3ccccc23)no1 | n | n | n | n | n | x | x | x
CCCn1c(CC)nc([N+](=O)[O-])c1S(=O)(=O)c1ccccc1 | n | n | n | n | 10 | x | n | n
Cc1oc(C(C)(C)C)cc1C(=O)NCc1ccc2c(c1)OCO2 | n | n | n | n | 8.8 | n | n | n
Cc1nnc(NC(=O)c2cc(S(=O)(=O)N(C)C)ccc2N2CCCC2)s1 | n | n | n | n | 9.1 | x | n | n
COc1ccc2[nH]c3c(=O)n(N)c(C)nc3c2c1 | n | n | n | n | n | n | x | x
COc1cc(C=NN2CCN(C(c3ccccc3)c3ccccc3)CC2)cc(OC)c1OC(C)=O | x | x | x | x | n | x | x | x
c1coc(-c2nc3c4ccccc4ccn3c2Cc2ccsc2)c1 | x | x | x | x | 20 | x | 16 | n
CCOC(=O)c1c(NC(C)=O)sc2c(OCC(O)CNC(C)(C)C)c(Br)ccc12 (stereo unspecified) | n | n | n | n | 11.2 | n | 8.7 | n
Cc1ccc(CN(C(=O)c2cc3ccccc3oc2=O)C2CCS(=O)(=O)C2)cc1 (stereo unspecified) | n | n | n | n | 8.7 | x | n | n
SMILES | SR-BI uptake up | SR-BI HDL uptake | AHR act | CR mimetic SO | SMARCA2 activ | Lipid droplet | SMARCA2 conf | VP16 Luc act
NC(=O)CC1C(=O)N(c2ccccc2)C(=S)N1NC(=O)c1ccccc1 (stereo unspecified) | n | n | x | n | 8.0 | n | n | n
Cc1ccc(-n2c(SC/C=C/c3ccccc3)nnc2-c2ccco2)cc1 | x | x | x | x | n | x | x | x
COc1cc(Cl)nn(-c2ccccc2)c1=O | n | n | n | n | 11 | n | n | n
COCC1CCN(Cc2nc(COc3ccccc3)no2)C1 (stereo unspecified) | n | n | n | n | 8.3 | n | n | n
O=C(/C=C/c1ccc(Cl)cc1)Nc1cc(S(=O)(=O)N2CCOCC2)ccc1N1CCOCC1 | n | n | n | n | 8.2 | x | n | n
CNC(=S)NNC(=O)c1sc2cc(C(F)(F)F)cnc2c1-c1ccccn1 | n | n | n | n | 8.0 | n | n | n
CCOc1ccc(CN(C)C(=O)CNC(=O)c2ccccc2)cc1 | n | n | n | n | n | n | x | x
Cc1ccc(C)c(NC(=O)c2cc(-c3cc(C)c(C)cc3O)n[nH]2)c1 | n | n | n | n | 11 | n | n | 5.9
COc1ccc(/C=N/Nc2ccc(C(=O)O)cc2)cc1OC | x | x | n | n | 9.1 | n | n | 13
CC1(O)C(=O)C2(C)C=CC1C1C(=O)N(c3ccccc3)C(=O)C12 (stereo unspecified) | x | x | x | x | n | x | x | x
CN(C)C(=S)NC(=S)Nc1ccc2ccccc2c1 | n | n | x | x | 17 | x | n | 34
N=C1C(c2nc3ccccc3[nH]2)=C(O)CN1c1ccccc1 | n | n | n | n | 8.2 | n | 9.0 | 7.4
CCOc1ccc(C(=O)NCCO)cc1 | n | n | n | n | n | n | x | x
COCCNC(=O)COC(=O)/C=C/c1cnc2ccccc2n1 | n | n | n | n | 12.1 | x | n | n
CCOc1cc(OCC)cc(C(=O)N2CCC[C@@H]2C(=O)N2CCC[C@@H]2C(=O)NCc2cccc(OC)c2)c1 | x | x | x | x | n | x | x | x
O=C(CSc1nnc2ccccn12)Nc1ncc(Cl)cc1Cl | n | n | n | n | 9.5 | x | 8.4 | n
CCOC(=O)[C@@]12CN(C(=O)OC(C)(C)C)CC=C1N(Cc1ccc(OC)cc1)C(=O)[C@H]2CC(=O)NCc1cccc(C(F)(F)F)c1 | x | x | x | x | n | x | x | x
O=C(COC(=O)/C=C/c1ccccc1)Nc1ccc(Cl)cn1 | n | n | n | n | n | x | x | x
COc1ccc(-n2c(COc3ccccc3)nnc2SCC(=O)Nc2ccc(OCc3ccccc3)cc2)cc1 | x | x | x | x | n | x | x | x
O=C(O)c1cc(N/N=C/c2ccc(-c3ccccc3)cc2)ccc1Cl | x | x | x | n | n | n | x | x
COc1cc(OC)cc(C(=O)N[C@H](C(=O)Nc2nc(-c3ccc(OC)c(OC)c3)cs2)C(C)C)c1 | x | x | n | n | n | n | x | x
C(=N/Nc1nc(-c2ccccc2)cc(-c2ccccc2)n1)/c1cccnc1 | n | n | n | n | n | n | x | x
COc1ccc(C(=O)N2C(=S)NC(=O)/C2=C\c2ccc(C)cc2)cc1 | n | n | n | n | 12.7 | n | n | n
NC(=O)c1ccc(N=Nc2c(-c3ccccc3)[nH]n(-c3ccccc3)c2=O)cc1 | x | x | n | n | n | n | x | x
COC(=O)[C@]12C[C@H](CC(=O)NCCCCc3ccccc3)C(=O)N(CCc3ccc(OC)c(OC)c3)C1=C[C@H](COCc1ccccc1)O[C@@H]2C | x | x | x | x | n | x | x | x
